An excerpt weighted towards active compounds, which were near 2.5% of everything screened.
TAG inh – inhibitors of triacylglycerol accumulation, primary screen, cell-based, uHTS, fluorescence, H9c2 | H9c2 cells, Nile Red lipid (TAG) fluorescence; cells loaded with 200 µM oleic acid | actives 0.66% (n = 230,000) | inhibition, % at 12.5 µM | AID 651582, 2012;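 active means pattern-corrected inhibition of lipid staining of at least 50% with the nuclear-stain viability signal not falling by more than 50%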;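 further: 0% = DMSO wells and 100% = triacsin C control wells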
Vif imaging – HIV Vif self-association inhibitors, primary screen, imaging, HEK293T, single point | HEK293T cells, Vif self-association by quenched fluorescence, 24 h | AID 602346, 2012 | inhibition, % at 7.49 µM | actives 0.35% (n = 340,000); in the data active means inhibition above about 50%, passing the limit was not always enough
SR-BI HDL uptake – inhibitors of SR-BI mediated HDL lipid uptake, primary screen, ldlA[mSR-BI] cells, fluorescence, single point. Scavenger receptor class B member 1 (Mus musculus), Q61009. ldlA[mSR-BI] CHO cells, DiI-HDL uptake fluorescence, 3 h. inhibition, % at 12.5 µM. actives 0.96% (n = 320,000). AID 488896, 2010;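 active means mean replicate inhibition of at least 70% and a set share of replicates each scoring 70 or more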;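 further: 0% = median of neutral control wells and 100% = median of positive control wells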
Target sequence (Q61009 whole entry, looked up): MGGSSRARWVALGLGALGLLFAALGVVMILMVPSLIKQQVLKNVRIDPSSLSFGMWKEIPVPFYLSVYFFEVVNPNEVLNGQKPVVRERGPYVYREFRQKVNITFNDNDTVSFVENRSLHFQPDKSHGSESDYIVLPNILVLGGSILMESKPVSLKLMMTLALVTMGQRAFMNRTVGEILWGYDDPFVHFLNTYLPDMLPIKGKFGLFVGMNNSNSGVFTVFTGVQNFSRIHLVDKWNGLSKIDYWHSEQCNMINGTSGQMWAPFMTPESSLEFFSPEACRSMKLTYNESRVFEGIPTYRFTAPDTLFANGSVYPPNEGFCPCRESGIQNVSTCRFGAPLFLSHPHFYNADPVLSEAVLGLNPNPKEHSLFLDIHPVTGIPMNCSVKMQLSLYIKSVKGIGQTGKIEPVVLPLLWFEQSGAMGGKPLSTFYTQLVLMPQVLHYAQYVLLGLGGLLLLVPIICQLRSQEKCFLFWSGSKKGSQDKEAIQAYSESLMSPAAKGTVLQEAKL
SMARCA2 act – SMARCA2 (BRM) function activators, primary screen, cell-based, luminescence, high throughput | actives 1% (n = 370,000) | activation, % at 9.1 µM | MG213 cells, MMTV-luciferase reporter, dexamethasone, overnight | AID 652017, 2013; in the data active means activation above about 7.8%;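 further: 0% = vehicle wells and 100% = reference activator wells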
SR-BI uptake up – activators of SR-BI mediated DiI-HDL uptake, primary screen, ldlA[mSR-BI] CHO cells, DiI fluorescence. 3 h; 100 = double the neutral-control signal. activation, % at 12.5 µM. actives 0.096% (n = 320,000);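 active means mean replicate activation of at least 60% and every replicate at or above 60%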;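 further: 0% = median plate neutral-control signal and 100% = twice that signal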
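system = CHO ldlA[mSR-BI] cells, LDL receptor-null, SR-BI overexpressing | medium = Ham's F12 with 0.5% BSA, HEPES 25 mM, pH 7.4 | probe or stimulus = DiI-HDL 10 µg/mL | compound dosing = single-point compound dose | incubation = compound exposure 3 h, 37 °C | technique = DiI fluorescence, bottom read | read-out = cell-associated DiI fluorescence as measure of HDL uptake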
The depositor's hits bear a star; · = not tested or not shown.

SMILES	TAG inh	Vif imaging	SR-BI HDL uptake	SMARCA2 act	SR-BI uptake up
COc1ccc(/C=N/NC(=S)N[C@H]2CC3CCC2C3)cc1 (stereo partly specified)	-3.8	-2.1	22.1	-1.6	-22.1
OCC[C@@H]1C[C@H](O)[C@@H](O)[C@@]2(OCc3ccc(CO)cc32)O1	·	-0.6	·	1.0	·
COc1cc([C@H]2c3[nH]c4ccccc4c3C[C@H]3C(=O)N4[C@@H](c5cc(OC)c(OC)c(OC)c5)c5[nH]c6ccccc6c5C[C@H]4C(=O)N23)cc(OC)c1OC	50.1*	3.1	2.6	·	-2.6
CCOC(=O)C(C)CC(C)C(=O)N1CCOCCOCCN(C(=O)C(C)CC(C)C(=O)OCC)CCOCC1 (stereo unspecified)	15.7	-0.1	-22.1	-3.3	22.1
COC(=O)c1c(NC(C)=O)sc2c1CCCC2	-18.3	-2.0	16.5	1.7	-16.5
C/C(CCC1CC(C)OC1=O)=N\NC(N)=S (stereo unspecified)	-17.4	-4.0	70.8*	-2.9	-70.8
O=C(Nc1nc(-c2ccc(F)cc2)cs1)c1cccc(N2C(=O)CCC2=O)c1	14.1	-1.8	81.3*	-1.3	-81.3
CC(=O)N/C(=N/c1nc(C)cc(C)n1)Nc1ccc(C)cc1Cl	·	0.8	5.0	1.2	-5.0
COc1ccc(-c2c(C)nn3c(N4CCN(Cc5ccccc5)CC4)cc(C)nc23)cc1OC	6.0	-8.9	76.9*	-2.4	-75.7
Cc1cc([N+](=O)[O-])ccc1NC(=O)Nc1ccccc1F	-26.7	·	93.8*	-0.1	-93.8
Cn1nc(C(F)(F)F)c2cc(C(=O)Nc3ccc(F)cc3)sc21	8.1	-2.3	75.7*	3.0	-75.7
CC(C)Oc1ccc(C(=O)Nc2ccc(NC(=O)c3ccco3)c(Cl)c2)cc1	16.8	-12.4	78.7*	-1.8	·
O=C(Nc1ccc(NC(=O)c2ccc([N+](=O)[O-])o2)cc1Cl)c1ccco1	·	-1.4	1.0	2.5	-1.0
COc1cc(NC(=S)NC(=O)c2ccccc2C)ccc1NC(=O)c1cccs1	-99.5	1.3	59.3	-2.5	-59.3
O=c1ccc2cc3c([nH]c4ccc(Br)cc43)oc-2c1O	16.7	3.6	87.8*	-1.3	-87.8
N#Cc1c(NC(=O)/C=C/c2ccco2)sc2c1CCCC2	·	0.9	80.1*	3.6	-80.1
Cc1ccc(S(=O)(=O)N2CCCCC2)cc1C(=O)OCC(=O)N1c2ccccc2NC(=O)C1(C)C	-18.5	-9.5	66.5	-1.5	-66.5
COC(=O)Cc1ccc(NC(=O)c2ccc(C(C)(C)C)cc2)cc1	72.5*	-35.2	29.4	-10.6	-29.4
CC(C)CCCCCCCCCCCCC(=O)NCC(=O)NC1C(C)OC(Nc2ncnc3nc[nH]c23)C(O)C1O (stereo unspecified)	71.6*	0.2	4.9	-5.7	-4.9
Cc1ccc(C(=O)N2CCN(c3ccc4c(c3)C3CC4CCN3C(=O)OCc3ccccc3)CC2)cc1 (stereo unspecified)	·	1.7	·	-0.8	·
O=[N+]([O-])c1cccc(-c2csc(Nc3ccccc3)n2)c1	15.5	-8.7	87.3*	3.2	-87.3
O=C(/C=C/c1ccc(S(=O)(=O)N2CCOCC2)cc1)N1CCCCC1	7.6	8.1	-13.3	-1.6	13.3
O=C(Nc1nccs1)c1ccc(-c2ccc([N+](=O)[O-])cc2)o1	0.7	80.4*	37.4	5.5	-37.4
CC1CCCCN1C(=O)c1ccc(CNC(=O)c2cccc(Br)c2)cc1 (stereo unspecified)	·	·	·	-5.1	·
CC(C)Cc1cc(C(=O)Nc2cccnc2)no1	-5.8	-8.3	-10.6	7.9*	10.6
SMILES	TAG inh	Vif imaging	SR-BI HDL uptake	SMARCA2 act	SR-BI uptake up
COC(=O)[C@]12C[C@H](CC(=O)NCc3ccccc3)C(=O)N(CCc3ccc(OC)c(OC)c3)C1=C[C@H](C1CCCC1)O[C@@H]2C	·	·	·	0.4	·
c1ccc(-c2cn3ccccc3n2)cc1	12.7	21.2	-4.6	7.9*	4.6
O=C(Nc1ccccc1)c1sc2cc(C(F)(F)F)cnc2c1-c1cccs1	40.7	8.9	71.2*	1.4	-71.2
O=c1[nH]nc(-c2ccc(NCCO)c([N+](=O)[O-])c2)c2ccccc12	·	55.7*	16.3	2.5	-16.3
CN(C)C=Nc1c(Br)cc(Br)c2nonc12	-56.9	69.6*	3.1	0.4	-3.1
CCOC(=O)/C(=N\Nc1ccccc1[N+](=O)[O-])c1csc(N)n1	9.3	5.4	77.7*	0.2	-77.7
COc1ccccc1C(=O)NC(CCSC)C(=O)NNC(=O)c1ccccc1O (stereo unspecified)	0.6	31.2	75.7*	3.2	-75.7
Cc1cccc(CSc2cccc3cccnc23)c1	50.4*	3.1	-1.5	4.8	1.5
CC(=O)NN1C(=O)/C(=C2/Sc3ccccc3N2C)SC1=S	·	-3.0	-3.7	-0.9	3.7
O=C(c1ccc(-c2ccc(Cl)cc2Cl)o1)N1CCOCC1	-4.4	-2.8	·	0.8	·
COc1cc(F)ccc1Oc1cccc2c1S(=O)(=O)N(C1CC1)C[C@@H](COCc1ccccc1)O2	·	·	·	-4.4	·
CCOC(=O)c1[nH]c2cc(OC)c(OC)cc2c1NC(=O)c1ccc2c(c1)OCO2	·	1.8	38.7	-2.2	-38.7
Cc1cccc(N=Nc2ccc(O)c3ncccc23)c1	82.4*	14.8	15.5	0.9	-15.5
CCCCN1CCS(=O)(=O)N(Cc2ccc(Cl)cc2)C(C(=O)OC)C1 (stereo unspecified)	·	·	·	-3.4	·
COc1ccccc1-c1cc(C(=O)N/N=C/c2ccc(C)s2)c2ccccc2n1	-50.1	-6.7	77.1*	-6.9	-77.1
C[C@H]1C(=O)[C@]23C[C@H]1CC[C@H]2[C@]1(C)[C@@H](O)CC[C@@](C)(C(=O)O)[C@H]1C[C@@H]3O	·	·	·	-1.9	·
COc1ccc(NC(=O)NCc2ccco2)c(OC)c1	-17.1	1.4	-17.5	0.8	17.5
O=C(N/N=C/c1ccc(Cl)cc1Cl)c1ccncc1	·	-2.2	22.2	0.5	-22.2
N#CC(C#N)=C1c2cc(S(=O)(=O)NCCO)ccc2-c2ccc(S(=O)(=O)NCCO)cc21	-0.9	-10.9	-197.2	1.6	197.2*
COc1cccc(OC)c1C(=O)OCc1c(-c2ccccc2)ncc2ccccc12	-17.8	-10.4	-10.4	-0.2	10.4
COc1cc(NC(=O)c2ccccc2)c(OC)cc1Cl	-2.7	-0.1	86.0*	0.9	-86.0
CCOC(=O)c1sc2nc(N3CCOCC3)c3c(c2c1N)CCC3	35.7	0.6	73.6*	5.0	-73.6
O=C(NC(=S)NNC(=O)c1ccccc1O)c1cccs1	·	15.7	114.2*	-1.1	-114.2
O=C(c1ccc(Cl)cc1)c1cc([N+](=O)[O-])ccc1N1CCOCC1	35.0	36.8	67.2	-0.7	-67.2
O=C(Nc1ccc2ncccc2c1)c1cc(-c2ccc(Cl)cc2)nc2ccccc12	·	·	·	-1.5	·
O=C(CSc1ncccn1)Nc1ccc2c(c1)OCO2	0.5	13.6	28.3	-0.7	-28.3

Bioassay records: PubChem, several laboratories
